Results from publication PMC3479646 (ChemMedChem, 2011).
Marks after values point to notes of the source that are not given here.

How the values were obtained:
TRH-R1 [1] = biological target: T1, TRH-R1 (Mus musculus, UniProt P21761); experiment: Receptor binding assay, competition with [3H][Nτ
T1 sequence (P21761 1-393): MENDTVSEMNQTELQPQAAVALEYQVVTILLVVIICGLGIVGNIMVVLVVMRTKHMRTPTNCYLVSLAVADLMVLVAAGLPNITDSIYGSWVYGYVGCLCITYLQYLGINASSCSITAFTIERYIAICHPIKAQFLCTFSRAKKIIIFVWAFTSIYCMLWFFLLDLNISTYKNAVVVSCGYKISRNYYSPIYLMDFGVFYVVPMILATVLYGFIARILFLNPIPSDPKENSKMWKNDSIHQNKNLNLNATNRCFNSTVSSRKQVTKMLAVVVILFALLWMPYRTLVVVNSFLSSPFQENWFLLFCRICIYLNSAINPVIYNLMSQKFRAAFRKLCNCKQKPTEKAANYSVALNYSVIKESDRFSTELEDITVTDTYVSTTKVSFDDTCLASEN

TRH-R2 [2] = experiment: Receptor binding assay, competition with [3H][Nτ; conditions: ratio of Ki at TRH-R1 and TRH-R2; direction differs between compounds
TRH-R1 [3] = biological target: T1, TRH-R1; experiment: Signaling; format: cell-based
Outline: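 HEK 293EM cells stably expressing TRH-R1, grown in DMEM with 10 % FBS and hygromycin, were seeded at 1.5 × 10^5 cells/well. After 16 h they were calcium-phosphate co-transfected with CREB and a CREB-driven luciferase reporter. Various concentrations of test compound were added in 1 % FBS medium for 6 h at 37 °C. Lysate luminescence was then read for 10 s, with 0.4 mM luciferin and 2 mM ATP. Data are from duplicates in three experiments.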

TRH-R2 [4] = experiment: Signaling; format: cell-based; conditions: ratio of EC50 at TRH-R1 and TRH-R2
Outline: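 HEK 293EM cells stably expressing TRH-R1 or TRH-R2 were co-transfected with CREB and a CREB-luciferase reporter by calcium phosphate. […] Lysates were read by luminescence (0.4 mM luciferin, 2 mM ATP, 10 s). EC50 (μM) was found at each subtype, mean ±SD, duplicates, three experiments.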

mice [5] = experiment: Pentylenetetrazole; format: in vivo; conditions: 10 μmol kg^−1 i.v. 10 min prior to PTZ 65 mg kg^−1 i.p.; mean ± SEM
mice [6] = experiment: Maximal electric shock; format: in vivo; conditions: 10 μmol kg^−1 i.v. 10 min prior to MES 45 mA for 0.2 s; mean ± SEM
Outline: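 Male Swiss albino mice (20–30 g, n = 6–8/group) received saline vehicle or test compound at 10 μmol kg−1 i.v. via the tail vein. MES (45 mA, corneal electrode, 0.2 s) was applied 10 min later, and the duration of tonic hind limb extension was recorded. Data were analysed by one-way ANOVA with Tukey test versus saline.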

Swiss albino mice = experiment: Antagonism of pentobarbital-induced sleeping time; format: in vivo; conditions: 10 μmol kg^−1 i.v.; for Sleep Time: pentobarbital 50 mg kg^−1 i.p. 10 min later, mean ± SEM; for Decrease in Sleep Time: (1−S/C)×100 relative to control, negative = increase; for effect on pentobarbital-induced sleeping time (in words): compared with control group

Row | Ki (TRH-R1 [1]) [µM] | EC50 (TRH-R1 [3]) [µM] | SMILES | Sleep Time (Swiss albino mice) | Decrease in Sleep Time (Swiss albino mice) [%] | further results
1 | – | – | NC(=O)[C@@H]1CCCN1C(=O)[C@H](CC1=CN2CC1=CC=CC=CC1CCN=C12)NC(=O)[C@@H]1CCC(=O)C1 (stereo partly drawn) [Compd 22 d, (1R)-3-Ocp-L-His(1-benzyl-2-cyclopropyl)-L-ProNH2] | 104.9 ± 5.5 min | −16.7 | –
2 | > 50 | – | CC(C)c1nc(C[C@H](NC(=O)[C@@H]2CCC(=O)C2)C(=O)N2CCC[C@H]2C(N)=O)cn1C [Compd 22 i, (1R)-3-Ocp-L-His(1-methyl-2-isopropyl)-L-ProNH2] | 39.8 ± 5.5 ^[b, ^c] min | 55.6 | –
3 | – | – | Cn1cc(C[C@H](NC(=O)[C@@H]2CCC(=O)C2)C(=O)N2CCC[C@H]2C(N)=O)nc1C(C)(C)C [Compd 22 j, (1R)-3-Ocp-L-His(1-methyl-2-tert-butyl)-L-ProNH2] | 89.8 ± 3.0 min | −0.01 | –
4 | > 50 | > 50 | Cn1cc(C[C@H](NC(=O)[C@@H]2CCCC(=O)N2)C(=O)N2CCC[C@H]2C(N)=O)nc1C(C)(C)C [Compd 16 j, L-pAad-L-His(1-methyl-2-tert-butyl)-L-Pro-NH2] | 93.1 ± 4.5 min | −3.6 | –
5 | > 50 | > 50 | CCCc1nc(C[C@H](NC(=O)[C@@H]2CCC(=O)C2)C(=O)N2CCC[C@H]2C(N)=O)cn1C [Compd 22 h, (1R)-3-Ocp-L-His(1-methyl-2-propyl)-L-ProNH2] | 80.2 ± 2.4 min | 10.7 | –
6 | – | – | CC(C)c1nc(C[C@H](NC(=O)[C@@H]2CCCC(=O)N2)C(=O)N2CCC[C@H]2C(N)=O)cn1C [Compd 16 i, L-pAad-L-His(1-methyl-2-isopropyl)-L-ProNH2] | 124.3 ± 5.8 min | −38.2 | –
7 | – | – | CC(C)(C)C1=NC=CC=CC=C2CN1C=C2C[C@H](NC(=O)[C@@H]1CCC(=O)C1)C(=O)N1CCC[C@H]1C(N)=O [Compd 22 c, (1R)-3-Ocp-L-His(1-benzyl-2-tert-butyl)-L-ProNH2] | 91.6 ± 3.8 min | −1.9 | –
8 | – | – | CN1C=C(C[C@H](NC(=O)[C@@H]2CCC(=O)C2)C(=O)N2CCC[C@H]2C(N)=O)C2CCCCCN=C21 (stereo partly drawn) [Compd 22 k, (1R)-3-Ocp-L-His(1-methyl-2-cyclohexyl)-L-ProNH2] | 106.2 ± 3.0 min | −18.1 | –
9 | – | – | CCCc1nc(C[C@H](NC(=O)[C@@H]2CCCC(=O)N2)C(=O)N2CCC[C@H]2C(N)=O)cn1C [Compd 16 h, L-pAad-L-His(1-methyl-2-propyl)-L-ProNH2] | 98.1 ± 9.4 min | −9.1 | –
10 | > 50 | > 50 | CC(C)c1nc(C[C@H](NC(=O)[C@@H]2CCC(=O)N2)C(=O)N2CCC[C@H]2C(N)=O)cn1C [Compd 10 b, L-pGlu-L-His(1-methyl-2-isopropyl)-L-ProNH2] | 66.2 ± 9.8 min | 25.1 | effect on pentobarbital-induced sleeping time (in words) (Swiss albino mice): significant decrease in sleeping time
11 | – | – | CN1C=C(C[C@H](NC(=O)[C@@H]2CCCC(=O)N2)C(=O)N2CCC[C@H]2C(N)=O)C23CC4CC(CN=C12)CC(C4)C3 [Compd 16 m, L-pAad-L-His[1-methyl-2-(adamantan-1-yl)]-L-ProNH2] | 76.0 ± 10.9 min | 15.4 | –
12 | – | – | NC(=O)[C@@H]1CCCN1C(=O)[C@H](CC1=CN2CC1=CC=CC=CC1CCCCN=C12)NC(=O)[C@@H]1CCC(=O)N1 (stereo partly drawn) [Compd 10 l, L-pGlu-L-His(1-benzyl-2-cyclopentyl)-L-ProNH2] | 163.3 ± 18.7 ^[b, ^c] min | −84.7 | effect on pentobarbital-induced sleeping time (in words) (Swiss albino mice): increased the sleeping time significantly
13 | > 50 | > 50 | Cn1cc(C[C@H](NC(=O)[C@@H]2CCC(=O)N2)C(=O)N2CCC[C@H]2C(N)=O)nc1C(C)(C)C [Compd 10 c, L-pGlu-L-His(1-methyl-2-tert-butyl)-L-ProNH2] | 59.6 ± 5.5 min | 32.5 | –
14 | > 50 | > 50 | CC(C)n1cnc(C[C@H](NC(=O)[C@@H]2CCC(=O)C2)C(=O)N2CCC[C@H]2C(N)=O)c1 [Compd 21 d, (1R)-3-Ocp-L-His(1-isopropyl)-L-ProNH2] | 123.2 ± 5.9 min | −36.8 | –
15 | 0.32 | 0.29 | CCCc1nc(C[C@H](NC(=O)[C@@H]2CCC(=O)N2)C(=O)N2CCC[C@H]2C(N)=O)cn1C [Compd 10 a, L-pGlu-L-His(1-methyl-2-propyl)-L-ProNH2] | 41.7 ± 6.1 ^[b] min | 52.7 | Fold Selectivity (Ki) (TRH-R2 [2]): 1.9; Fold Selectivity (EC50) (TRH-R2 [4]): 11; effect on pentobarbital-induced sleeping time (in words) (Swiss albino mice): significant decrease in sleeping time
16 | – | – | CCCC1=NC=CC=CC=C2CN1C=C2C[C@H](NC(=O)[C@@H]1CCC(=O)N1)C(=O)N1CCC[C@H]1C(N)=O [Compd 10 h, L-pGlu-L-His(1-benzyl-2-propyl)-L-ProNH2] | 105.1 ± 5.76 min | −18.8 | effect on pentobarbital-induced sleeping time (in words) (Swiss albino mice): increased the sleeping time significantly
17 | – | – | CN1C=C(C[C@H](NC(=O)[C@@H]2CCCC(=O)N2)C(=O)N2CCC[C@H]2C(N)=O)C2CCCCN=C21 (stereo partly drawn) [Compd 16 k] | 108.1 ± 14.4 min | −20.2 | –

Row | SMILES | Ki (TRH-R1 [1]) [µM] | EC50 (TRH-R1 [3]) [µM] | Sleep Time (Swiss albino mice) | Decrease in Sleep Time (Swiss albino mice) [%] | further results
18 | CCCn1cnc(C[C@H](NC(=O)[C@@H]2CCC(=O)C2)C(=O)N2CCC[C@H]2C(N)=O)c1 [Compd 21 c, (1R)-3-Ocp-L-His(1-propyl)-L-ProNH2] | 8.1 | 4.6 | – | – | Fold Selectivity (Ki) (TRH-R2 [2]): 1.5; Fold Selectivity (EC50) (TRH-R2 [4]): 4; PTZ: Clonic Convulsions Frequency (mice [5]): 1.3 ± 0.21 min⁻¹; PTZ: Clonic Convulsions Onset (mice [5]): 68 ± 3 s; MES: Hind Limb Extension Duration (mice [6]): 12.3 ± 0.90 s
19 | Cn1cnc(C[C@H](NC(=O)[C@@H]2CCC(=O)C2)C(=O)N2CCC[C@H]2C(N)=O)c1 [Compd 21 a, (1 R)-3-Ocp-L-His(1-methyl)-L-ProNH2] | 0.17 | 0.05 | – | – | decrease in binding affinity for TRH-R1 relative to TRH (TRH-R1 [1]; Ki compared with TRH): 10 fold; Fold Selectivity (Ki) (TRH-R2 [2]): 10.6; Fold Selectivity (EC50) (TRH-R2 [4]): 24; PTZ: Clonic Convulsions Frequency (mice [5]): 1.3 ± 0.33 min⁻¹; PTZ: Clonic Convulsions Onset (mice [5]): 153 ± 7 ^*^, ^** s; MES: Hind Limb Extension Duration (mice [6]): 10.0 ± 0.60 s
20 | CCn1cnc(C[C@H](NC(=O)[C@@H]2CCC(=O)C2)C(=O)N2CCC[C@H]2C(N)=O)c1 [Compd 21 b, (1R)-3-Ocp-L-His(1-ethyl)-L-ProNH2] | 0.1 | 0.14 | – | – | Fold Selectivity (Ki) (TRH-R2 [2]): 3.2; Fold Selectivity (EC50) (TRH-R2 [4]): 4.7; PTZ: Clonic Convulsions Frequency (mice [5]): 1.3 ± 0.21 min⁻¹; PTZ: Clonic Convulsions Onset (mice [5]): 149 ± 8 ^*^, ^** s; MES: Hind Limb Extension Duration (mice [6]): 11.3 ± 1.4 s
